Measured values as given in ChEMBL document CHEMBL4513216, “Probing the Open Global Health Chemical Diversity Library for Multistage-Active Starting Points for Next-Generation Antimalarials” (ACS Infect Dis, 2020).

test: Toxicity liver stage against HepG2, at 10uM; assay type: cell-based; set-up: test concentration 10 uM, cell line HepG2-A16-CD81EGFP; conditions: human, HepG2-A16-CD81EGFP cells; read-out: INHIBITION
Summary of the method: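 Uninfected HepG2-A16-CD81EGFP cells, 3 × 10^3 per well, 1536-well, plated on prespotted compound at 10 μM final, parasite-free screening media added to match infected plates; puromycin 10 μM positive, DMSO 0.5% negative; run in parallel with 48 h PbLuc assay at 37 °C, 5% CO2; viability by CellTiter-Glo luminescence, normalized to controls.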

| SMILES | cytotoxicity at 10 µM [%] |
| --- | --- |
| COc1ccc2c(c1)nc1n2[C@@H](CNCc2ncccc2C)COC1 | 3.1 |
| O=c1cc2c(nn1CN1CCSCC1)CCC2 | -4.86 |
| Cn1cccc1C(O)CNS(=O)(=O)c1ccccc1F (stereo not given) | -14.6 |
| CCc1ccc(S(=O)(=O)N2CCN(CCn3ccnc3)CC2)cc1 | -8.81 |
| Cn1nc(N2CCCC(C(=O)Nc3nc4ccccc4[nH]3)C2)ccc1=O (stereo not given) | 1.08 |
| c1ccc(-c2nnn3c2COC(CNCc2ccccn2)C3)cc1 (stereo not given) | 0.595 |
| O=c1[nH]nc2c(S(=O)(=O)N3CCCCC3)cccn12 | 2.41 |
| O=S(=O)(c1ccc(F)cc1)n1cc(Cl)cn1 | 0.0667 |
| O=C(Cc1ccccc1F)N1CCCCC1c1ccn2ccnc2n1 (stereo not given) | -3.83 |
| CNc1cccc(C2CCCN(C(=O)c3cscn3)C2)n1 (stereo not given) | -11.3 |
| CCN(CC)C(=O)Cn1c(=O)n(Cc2ccco2)c2ncccc21 | -6.77 |
| C[C@H](C(=O)N1Cc2ccccc2CC2(CCCN2C)C1)c1ccccc1 (stereo not given in full) | 6.42 |
| O=C(NCc1ccc(C(=O)O)o1)c1ccc(F)cc1 | 13.2 |
| COCCCS(=O)(=O)N1CCN(Cc2cccn2C)CC1 | -9.53 |
| Cc1cc(N(C)C)nc(N2CCn3c(C)nnc3C2)n1 | -5.14 |
| CC(C)(C)c1cn2c(n1)C(CNCc1cnn3ccccc13)CCC2 (stereo not given) | -13.4 |
| COC(=O)CNC(=O)c1ccn(-c2ccc(Cl)c(Cl)c2)n1 | -8.77 |
| CN1CCN(c2ccc(F)cc2NC(=O)NCc2ccon2)CC1 | -6.84 |
| COCCOCC(=O)NC1CCN(c2ccccn2)CC1 | -0.555 |
| CC(C)c1noc(C[S+]([O-])CC(=O)Nc2ccc(F)c(F)c2)n1 (stereo not given) | -8.82 |
| CC(Cc1c(F)cccc1F)NC(=O)NCc1ncnn1C (stereo not given) | 12.9 |
| CCN(C)Cc1cccc(CNC(=O)NCCc2ccccn2)c1 | 2.8 |

| SMILES | cytotoxicity at 10 µM [%] |
| --- | --- |
| CCCN(CCC)C(=O)c1cnn(C)c1C | -128 |
| COC(=O)c1cccc(CNC(=O)CC(F)(F)F)c1 | 17.4 |
| O=C(CCC1CCCO1)NCCCO (stereo not given) | 11.2 |
| CCCOc1ccc2c(c1)OCC(C(=O)NC(C)Cn1ccnc1)=C2 (stereo not given) | -4.03 |
| COC(=O)C(CNC(=O)Nc1nncs1)Cc1ccc(O)cc1 (stereo not given) | 16.9 |
| CC(Nc1nc2c(cnn2C)c(=O)[nH]1)c1ccc2c(c1)CCCC2 (stereo not given) | 9.62 |
| Cc1cnc(CN(Cc2ccc(Cl)s2)C2CCN(C)C2)o1 (stereo not given) | 14.5 |
| CC(CNC(=O)N1CCNC(=O)CC1)Cc1cccs1 (stereo not given) | -5.62 |
| CCS(=O)(=O)NCc1cc(Br)c(OC)c(OC)c1 | -6.83 |
| COC(=O)[C@H](C)NC(=O)c1cnc(Cc2ccc(F)cc2)s1 | -10.9 |
| COc1ccc(-c2nnc(SC(C)C(=O)NC3CCCC3)[nH]2)c(OC)c1 (stereo not given) | 36.4 |
| O=C(c1ccncc1)N1CCCC1C1CCN(Cc2ccccc2)CC1 (stereo not given) | 7.43 |
| O=C(c1ccoc1)N1CCCC1C1CCN(Cc2ccccc2)CC1 (stereo not given) | -10.6 |
| Cn1cc(C(=O)Nc2cccc(Oc3ccncc3)c2)ccc1=O | -1.21 |
| Cc1cccc(OC2CCN(c3ccc(C#N)cn3)CC2)n1 | 15.5 |
| Cc1c(I)cccc1C(=O)NCc1nnc[nH]1 | -2.86 |
| CNC(=O)c1cccc(CNC(C)c2cc(C)ccc2OC(F)F)c1 (stereo not given) | 20.2 |
| COCC(NC(=O)c1cn(-c2cccc(Cl)c2F)nn1)C1CC1 (stereo not given) | 11.1 |
| CCCc1ccc(S(=O)(=O)NC2(CC(N)=O)CCC2)cc1 | 17.9 |
| CCc1cc(CNC(=O)NCc2ccc(N3CCCCC3)cc2)on1 | 1.27 |
| CC(c1nnc(-c2cccs2)o1)N1CCn2c(nnc2C2CC2)C1 (stereo not given) | 17.7 |
| COCC(O)CN(C)C(=O)NCc1ccc(-c2ccn[nH]2)cc1 (stereo not given) | 1.81 |

| SMILES | cytotoxicity at 10 µM [%] |
| --- | --- |
| CCSc1ccc(C(C)NC(=O)CNS(C)(=O)=O)cc1 (stereo not given) | 10.4 |
| COc1cccc(C2=CCN(CCN3CCCC3=O)CC2)c1 | -10.6 |
| N#Cc1cc(F)c(NCc2ccc(F)cc2)c(F)c1 | -57 |
| COCc1ccc(CNC(=O)C2=NN(c3ccccc3)C(=O)CN2)cc1 | 26.7 |
| Cc1ccc(C(=O)NCCCNS(C)(=O)=O)cc1-n1cccc1 | -10 |
| CN(C)C[C@@H]1C[C@@H]2CN(Cc3nccn3C)CC[C@@H]2N1CC1CC1 | -101 |
| CC(=O)N1CCO[C@@H]2CN(C(=O)NCc3ccccc3)CC[C@@H]2C1 | -97.7 |
| Cc1nc(CO[C@H]2CN(C(=O)c3cccnc3)[C@@H]3COC[C@H]23)cs1 | -110 |
| CN(C)CCN1CCO[C@@H]2CN(C(=O)Cc3ccsc3)CC[C@@H]2C1 | -119 |
| CCOCC1CN(C(=O)Cc2ccccn2)Cc2cn(C)nc21 (stereo not given) | 1.86 |
| CC(=O)N1CCC2(CCN(C(=O)c3ccc(Cl)c(C(F)(F)F)c3)CC2)C1 | -4.48 |
| Cc1nccn1CCC(=O)N1CCCN(CCCc2ccccc2)CC1 | -13.6 |
| Cc1sc2nc(CCN)nc(N(CCN(C)C)CC3CCCO3)c2c1C (stereo not given) | -9.54 |
| CC(C)c1nccc(CN(C)Cc2cnn(-c3ccccc3)c2)n1 | 6.66 |
| CCOc1ccc2nc(CN3CCC(CNC(C)=O)C3)ccc2c1 (stereo not given) | -7.23 |
| CCN1CC(C(=O)N2CCc3cc(C(=O)N(C)C)n(C)c3C2)CCC1=O (stereo not given) | -48.1 |
| CCn1c(CC2CCN(C(=O)c3cc(CC(C)C)on3)CC2)n[nH]c1=O | -2.7 |
| COCc1noc(CN2CCCCC2CCc2cccs2)n1 (stereo not given) | 0.642 |
| Cc1ccc(-c2ccnc(NC(c3ncccc3C)C3CC3)n2)c(C)n1 (stereo not given) | 0.656 |
| CCOC(=O)CNc1nc(C(C)(C)C)nc2c1cnn2C | -12.8 |
| CCN(CC)C(=O)c1ccc(Cl)c(NC(=O)c2cnc(C)cn2)c1 | -0.273 |
| CCc1cc(N(C)Cc2[nH]nc3c2CCC3)nc(N2CCOCC2)n1 | 5.51 |

| SMILES | cytotoxicity at 10 µM [%] |
| --- | --- |
| Cc1nccn1CCN(C)c1cc(C(C)C)nc2ccnn12 | -3.88 |
| COc1cc(CN2CCC(O)(c3ccc(C)cn3)CC2)cc(Cl)c1OC | -132 |
| Cc1cc(N2CCN(C3CCSCC3)CC2)n2nc(C)c(C)c2n1 | 0.0879 |
| CC(C1CCN(Cc2c(Cl)cncc2Cl)CC1)N1CCN(C)CC1 (stereo not given) | -12.2 |
| COCCN1CCCC2(CCN(Cc3nnc(C4CC4)o3)C2)C1=O (stereo not given) | 0.15 |
| NC1CCN(C(=O)c2cnc(Cc3c(Cl)cccc3Cl)nc2O)C1 (stereo not given) | -0.803 |
| Cc1ncn(-c2cc(N3CCN(S(C)(=O)=O)CC3)ncn2)c1C | 6.23 |
| COCc1nc(C2CC2)nn1-c1cc(Cl)ccc1OC | -10.2 |
| Cc1cc(C(=O)N(C)Cc2ccn[nH]2)c(NC(=O)C(C)(C)C)s1 | 2.72 |
| Cc1noc(C(C)C)c1C(=O)NCc1cccc(CN(C)C)c1 | -8.23 |
| CN1CCN(C2CCN(CCOc3cccc(Cl)c3)CC2)C1=O | -2.83 |
| COc1ccc(-n2ccc(C(=O)NCCN3CCCCCC3)n2)cc1 | -3.84 |
| CC1CCCN(CCNC(=O)c2ccn(-c3cccc(F)c3)n2)C1 (stereo not given) | -3.25 |
| Cc1ccc(CN(C)C(=O)CN2CCCC(Cn3cncn3)C2)cc1 (stereo not given) | -6.41 |
| CCN1CCCC(CNC(=O)C2(c3cc(C)cc(C)c3)CCC2)C1 (stereo not given) | -10.7 |
| CC(OCC1CC1)C(=O)Nc1ncn(CC(=O)N2CCCCCC2)n1 (stereo not given) | -15.2 |
| CCOCC(O)CN1CCN(C(=O)Cc2ccc3c(c2)CCC3)CC1 (stereo not given) | -15.5 |
| O=C(CCc1nccs1)N1CCN(c2ccccn2)CC1 | -19.7 |
| Cn1ccnc1C(NCc1csc(Br)c1)c1ccccc1 (stereo not given) | -0.12 |
| CC(NCc1ccccc1Br)c1ccc2[nH]c(=O)[nH]c2c1 (stereo not given) | -6.12 |
| Cc1cc(C)c(CNC(=O)N2CCN(c3cnccn3)CC2)c(=O)[nH]1 | -2.58 |
| CCN1CCN(C2CCN(Cc3noc(C)n3)CC2)C1=O | -8.13 |

| SMILES | cytotoxicity at 10 µM [%] |
| --- | --- |
| Cc1nn(-c2ccccc2)cc1C(=O)N1CCCN2CCCC2C1 (stereo not given) | -2.21 |
| CCc1n[nH]c(C2CN(C(=O)CCc3cccs3)CCO2)n1 (stereo not given) | 5.73 |
| CCc1nc(C2CCCN(C(=O)CN(C)S(C)(=O)=O)C2)no1 (stereo not given) | -3.22 |
| Cc1nc(CN2CCCCC2Cn2cncn2)nc2ccccc12 (stereo not given) | -3.46 |
| COc1ccc(S(N)(=O)=O)cc1C(=O)N(C)Cc1cc(C)on1 | -4.3 |
| Cc1cccc(N(CC(=O)c2ccccc2)C2=NCCCCC2)c1 | 14.5 |
| c1cncc(-c2nccc(CN3CCCC3)n2)c1 | 2.34 |
| CCOC(=O)[C@]12CCCN(Cc3cccs3)C[C@H]1CN(C(C)=O)C2 | 4.13 |
| Cc1cc(CN2C[C@@H](C)[C@@]3(CCN(CC(=O)N(C)C)C3=O)C2)oc1C | 9.94 |
| CN1CC(=O)N(c2cnn(C)c2)CC12CCN(C(=O)c1ccsc1)C2 (stereo not given) | -1.37 |
| Cc1ccc(N2C[C@@H]3CN(C(=O)c4ccccc4)CCO[C@@H]3C2)nn1 | -5.52 |
| O=C(NCc1ccccn1)[C@@]12CCO[C@@H]1CCN(Cc1ccccn1)C2 | -112 |
| Cc1cccc(CN2CCC3(CCCN(CC(=O)N(C)C)C3)C2)n1 (stereo not given) | -101 |
| COCCN1CCN(c2ccc(C)nn2)Cc2ccc(C)nc21 | -104 |
| Cn1cc(CN2CC[C@]3(C[C@H](Oc4ccccn4)CO3)C2)cn1 | 10.8 |
| c1cc(C2CC2)n2cnc(C3CN(Cc4ccncc4)CCO3)c2c1 (stereo not given) | 6.59 |
| Cc1nc(CN2CCCn3c(nc(Cn4cncn4)cc3=O)C2)cs1 | 3.75 |
| CN(Cc1cccnc1)Cc1cncc2c1CCN(c1ccccn1)C2 | -108 |
| Cc1nc(COC[C@H]2CC[C@H]3NCC[C@H]3O2)cs1 | -5.64 |
| c1cncc(OCc2n[nH]c3c2CN(Cc2cccs2)C3)c1 | -113 |
| O[C@@H]1CC(CNCC2CC2)(COc2cccnc2)C[C@@H]1O (stereo not given in full) | -2.64 |
| CCN(CC)S(=O)(=O)N1C[C@H]2CC[C@@H](C1)N(Cc1cscn1)C2=O | -21.1 |
